Sampled rows, rich in hits. Any-hit rate of the full collection: about 1.9%.
NPY-Y1 antag = antagonists of human neuropeptide Y receptor Y1; P25929; HEK293-CNG Y1 cells, membrane potential fluorescence; NPY at EC95, then isoproterenol; inhibition, % at 3.6 µM; 200,000 tested, 1% active; AID 1040;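 active = inhibition above the campaign mean inhibition of all tested compounds plus 3 SD, cut at about 20% in these data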;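 note: 0% = DMSO wells given NPY plus isoproterenol and 100% = isoproterenol alone without NPY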
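Material: HEK293 Y1/CNG channel cell line | Also added: NPY (25 nM), isoproterenol (1 µM), Ro 20-1724 (25 µM) | Compound: One concentration, 3.6 µM, in 0.4% DMSO | Schedule: 3 h dye uptake, 1 h room-temperature compound, 45 min post-isoproterenol | Signal: Membrane-potential fluorescent dye readout | Read-out: % inhibition of NPY effect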
NPY-Y1 PAM-ag = human NPY-Y1 potentiation or agonism, primary screen; P25929; NPY-Y1 expressing cells, potentiator/agonist activation; activation, % at 3.6 µM; 220,000 tested, 0.37% active; in the data active = activation above about 33%, passing the limit was not always enough;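 note: cells stimulated with NPY at EC10 then isoproterenol at EC100; 0% = low agonist plus stimulus and 100% = saturating agonist plus stimulus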
NPY-Y2 antag = NPY-Y2 (human) receptor antagonism; 140,000 tested, 0.99% active; P49146; inhibition, % at 2.7 µM; NPY-Y2 expressing cells, antagonist mode; AID 793; in the data active = inhibition above about 17%;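 note: 0% = vehicle with agonist challenge and 100% = reference antagonist with challenge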
Target sequence (P49146 whole entry, looked up): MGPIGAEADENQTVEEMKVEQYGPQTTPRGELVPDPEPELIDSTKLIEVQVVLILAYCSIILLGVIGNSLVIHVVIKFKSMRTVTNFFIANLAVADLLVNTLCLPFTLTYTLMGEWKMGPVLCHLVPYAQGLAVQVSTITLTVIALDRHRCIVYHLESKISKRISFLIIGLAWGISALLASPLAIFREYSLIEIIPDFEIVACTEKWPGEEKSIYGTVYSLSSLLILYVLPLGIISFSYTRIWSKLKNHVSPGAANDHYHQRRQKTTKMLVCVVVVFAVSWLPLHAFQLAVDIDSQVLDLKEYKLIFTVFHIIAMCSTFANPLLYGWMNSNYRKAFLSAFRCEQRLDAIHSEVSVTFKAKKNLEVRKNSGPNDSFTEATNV
NPY2 pot ag = potentiates or activates human NPY-Y2 receptor | AID 1359 | P49146 | 220,000 tested, 0.45% active | activation, % at 3.6 µM | cells expressing NPY-Y2, potentiator/agonist read-out; in the data active = activation above about 27%;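 note: cells stimulated with NPY near EC25 plus isoproterenol at EC100; 0% = vehicle plus submaximal agonist and 100% = vehicle plus saturating agonist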
NPY-Y2 pot conf = confirmation of human NPY-Y2 receptor potentiators or agonists; shares compounds with NPY2 pot ag; cell-based NPY-Y2 potentiator/agonist assay; activation, % at 3.6 µM; 450 tested, 20% active; AID 1539; in the data active = activation above about 33%
NPY-Y1 potentiator = NPY-Y1 potentiation or agonism as NPY-Y2 counter-screen; shares compounds with NPY2 pot ag; AID 1651; Y1 HEK293-CNG cells, membrane potential fluorescence; activation, % at 3.6 µM; 450 tested, 20% active; in the data active = activation above about 45%;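 note: cells stimulated with submaximal NPY then isoproterenol with phosphodiesterase inhibitor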
NPY-Y1 ag 2 = human NPY-Y1 agonism as NPY-Y2 potentiator counter-screen; 450 tested, 37% active; HEK293 Y1-CNGC, membrane potential fluorescence; shares compounds with NPY2 pot ag; activation, % at 3.6 µM;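 active = activation above the mean of DMSO-only control wells plus 3 SD, cut at about 18% in these data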;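 note: cells stimulated with 1 µM isoproterenol plus the PDE inhibitor Ro 20-1724; 0% = isoproterenol with DMSO and no NPY and 100% = 40 nM NPY; Y1 agonists lower the membrane potential dye signal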
CNGC inhibitor = blocks CNG channel activity, counter-screen for NPY-Y2 potentiators | shares compounds with NPY2 pot ag | HEK293-CNG parental, isoproterenol cAMP, membrane potential fluorescence | inhibition, % at 3.6 µM | 450 tested, 32% active | AID 1703;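 active = inhibition above the control-well mean plus 3 SD of those wells, cut at about 22% in these data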;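 note: 0% = DMSO with isoproterenol and 100% = DMSO without isoproterenol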
NPY-Y2 ag 2 = activates human NPY-Y2 receptor in potentiator counter-screen; AID 1710; HEK293 Y2/CNGC cells, membrane potential fluorescence, agonist mode; 450 tested, 56% active; shares compounds with NPY2 pot ag; activation, % at 3.6 µM;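 active = activation above the mean of solvent-only control wells plus 3 SD, cut at about 10% in these data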;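 note: cells stimulated by isoproterenol with no NPY added so direct agonism is tested; 0% = DMSO with isoproterenol alone and 100% = NPY at EC100 plus isoproterenol; agonism lowers probe fluorescence through less cAMP and CNG channel opening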
Active calls of the source: *; nt = not tested or not shown.

SMILES | NPY-Y1 antag | NPY-Y1 PAM-ag | NPY-Y2 antag | NPY2 pot ag | NPY-Y2 pot conf | NPY-Y1 potentiator | NPY-Y1 ag 2 | CNGC inhibitor | NPY-Y2 ag 2
CCOC(=O)c1c(N2C(=O)Nc3ccccc3N2O)sc2c1CCCC2 | 0 | 18 | 4 | 5 | nt | nt | nt | nt | nt
Cc1ccccc1Nc1c(-c2ccncc2)nc2ccc(Br)cn12 | -1 | 31 | 0 | 47* | 71* | 76* | 58* | 53* | 70*
COCCCNC(=O)c1c(N)n(/N=C/c2cccnc2)c2nc3ccccc3nc12 | 3 | 23 | 4 | 21 | nt | nt | nt | nt | nt
Cc1c(NC(=O)C(C)N(c2ccccc2)S(C)(=O)=O)c(=O)n(-c2ccccc2)n1C (stereo not given) | 7 | -7 | nt | -3 | nt | nt | nt | nt | nt
Cc1ccccc1-n1nc(CSc2nc3ccccc3[nH]2)c(-c2ccccc2)c1N | 12 | -2 | 8 | 11 | nt | nt | nt | nt | nt
Cn1c(-c2ccc(Br)o2)nc2ccccc21 | 7 | -16 | 3 | -7 | nt | nt | nt | nt | nt
COC(=O)c1ccccc1NC(=O)CSc1nnc(-c2cccnc2)n1N | -2 | 0 | nt | 4 | nt | nt | nt | nt | nt
O=C(COC(=O)CNC(=O)c1ccccc1F)Nc1cccnc1Cl | -3 | -1 | nt | -2 | nt | nt | nt | nt | nt
CCOC(=O)Cn1c(=O)oc2cc(S(=O)(=O)Nc3ccc(F)cc3)ccc21 | -11 | 31 | -1 | 36* | 16 | 20 | 22* | 33* | 12*
COc1ccccc1-c1cc(C(F)(F)F)nc(S(C)(=O)=O)n1 | 18 | -27 | 8 | -33 | nt | nt | nt | nt | nt
CCOc1ccc(C(C)=O)cc1CSc1nc2nc(C)cc(C)n2n1 | 5 | -18 | nt | -9 | nt | nt | nt | nt | nt
Cc1cccc2c(N)c3c(nc12)CCCC3 (tested in a mixture with another compound) | 5 | 33 | nt | 49* | 52* | 64* | -1 | 10 | 48*
O=S(=O)(c1cccc(NC(=S)N2CCN(c3cccc(Cl)c3)CC2)c1)C(F)F | -4 | 7 | -3 | 30* | 10 | -1 | 7 | 13 | 17*
COc1ccc(S(N)(=O)=O)cc1C(=O)NCCCN1CCN(c2ccccc2OC)CC1 | -2 | 13 | 2 | 76* | -7 | 3 | -17 | -6 | -1
O=C(Nc1ccc(Br)cc1)c1ccc(F)c(S(=O)(=O)NCc2cccs2)c1 | -3 | -11 | 0 | 36* | 0 | -27 | -24 | -10 | -2
C=CCN(CC(=O)O)S(=O)(=O)c1ccccc1C(F)(F)F | 11 | 17 | nt | 5 | nt | nt | nt | nt | nt
C[N+](C)(C)CCN1C(=O)CSC1=O | nt | 27 | nt | 82* | -3 | -1 | -2 | 1 | 2
COc1ccc(CCNC(=O)C2CCCN(c3ncccn3)C2)cc1 (stereo not given) | 0 | -5 | nt | 6 | nt | nt | nt | nt | nt
O=S(=O)(NCc1ccco1)c1ccc(Cl)nc1 | 3 | 14 | 1 | 5 | nt | nt | nt | nt | nt
N#C/C(=N\Nc1ccc(Cl)c(Cl)c1)C(=O)C1CC1 | nt | 13 | nt | 63* | 3 | -38 | -7 | -9 | 5
Cc1cc(NC(=NC2CC2)c2ccccc2F)n(-c2ccccc2)n1 | -5 | -11 | nt | 8 | nt | nt | nt | nt | nt
CCCOc1ccc(/C=N/Nc2ccc(C(=O)O)cc2)c(OCCC)c1 | 1 | 15 | nt | 30* | 13 | 17 | 11 | 9 | 21*
COc1ccc(/C=c2/sc3n(c2=O)C(c2ccccc2OC)C2=C(N=3)c3ccccc3CC2)cc1O (stereo not given) | -9 | 21 | 1 | 36* | 12 | 25 | 18* | 16 | 9
N=c1c2c(-c3ccccc3)c(-c3ccccc3)n(Cc3ccco3)c2ncn1CCCO | nt | -47 | nt | -46 | nt | nt | nt | nt | nt
Cc1cc(-c2ccccc2)nc(SCC(=O)N2CCCC2)n1 | -2 | 5 | nt | 6 | nt | nt | nt | nt | nt
Cn1c(/C=N/Nc2nc3ccccc3[nH]2)nc2ccccc21 | 1 | 1 | nt | 2 | nt | nt | nt | nt | nt
Cc1cccc(OCC(=O)Nc2nonc2NC(=O)COc2cccc(C)c2)c1 | 6 | -18 | 1 | 5 | nt | nt | nt | nt | nt
Cc1ccc(Cl)cc1N1CCN(CC(=O)Nc2ccc(CN3CCCCC3)cc2)CC1 | 36* | -87 | 14 | -28 | nt | nt | nt | nt | nt

Screening results: PubChem, The Scripps Research Institute Molecular Screening Center
